Converted amounts (≈) assume the structure as drawn.
Experiments:
[1] = Tmax in CD-1 mouse at 5 mg/kg, po by LC-MS analysis; type: ADME, organism-based; conditions: in vivo
In short: (§1)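 Female CD-1 mice, 5 weeks old, 3 animals per time point. Compound dissolved in DMSO, diluted in Captisol, given p.o. at 5 mg/kg or i.v. at 2 mg/kg. Animals sacrificed at 5, 15 and 30 min and 1, 2, 4, 7 and 24 h. Plasma precipitated with cold acetonitrile and quantified by LC-MS/MS (SRM, positive H-ESI) against a blank mouse plasma calibration curve.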

[2] = AUC (0 to t) in CD-1 mouse at 5 mg/kg, po by LC-MS analysis; type: ADME, organism-based; parameters: dose 5 mg/kg; conditions: in vivo
In short: (§2)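 Female CD-1 mice, 5 weeks old, 3 per time point. Dosed at 10 µl/g, DMSO solution diluted in Captisol, p.o. 5 mg/kg or i.v. 2 mg/kg. Sacrifice at 5, 15, 30 min and 1, 2, 4, 7, 24 h. Plasma acetonitrile-precipitated, quantified by LC-MS/MS (C18, positive H-ESI, SRM) against a calibration curve in blank mouse plasma.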

[3] = Oral bioavailability in CD-1 mouse at 5 mg/kg by LC-MS analysis; type: ADME, organism-based; conditions: in vivo; in short: as §1
[4] = Kinetic solubility of compound in water at 500 uM measured after […] by UV-VIS absorption spectrophotometry; type: physicochemical; conditions: time 1.5 hrs, read-out: Kinetic_solubility
[5] = Tmax in CD-1 mouse at 2 mg/kg, iv by LC-MS analysis; type: ADME, organism-based; conditions: in vivo; in short: as §1
[6] = Cmax in CD-1 mouse at 2 mg/kg, iv by LC-MS analysis; type: ADME, organism-based; parameters: route intravenous, dose 2 mg/kg; conditions: in vivo; in short: as §2
[7] = AUC (0 to t) in CD-1 mouse at 2 mg/kg, iv by LC-MS analysis; type: ADME, organism-based; parameters: dose 2 mg/kg; conditions: in vivo; in short: as §2
[8] = Cmax in CD-1 mouse at 5 mg/kg, po by LC-MS analysis; type: ADME, organism-based; parameters: route oral, dose 5 mg/kg; conditions: in vivo; in short: as §2
[9] = Kinetic solubility of compound in pH 7.4 Soerensen's buffer at 500 uM measured after […] by UV-VIS absorption spectrophotometry; type: physicochemical; conditions: time 1.5 hrs, read-out: Kinetic_solubility
[10] = AUC (0 to infinity) in CD-1 mouse at 5 mg/kg, po by LC-MS analysis; type: ADME, organism-based; parameters: time infinity, route oral, dose 5 mg/kg; conditions: in vivo; in short: as §2
[11] = AUC (0 to infinity) in CD-1 mouse at 2 mg/kg, iv by LC-MS analysis; type: ADME, organism-based; parameters: route intravenous, time infinity, dose 2 mg/kg; conditions: in vivo; in short: as §2

## Nc1n[nH]c2cc(-c3ccc(=O)n(Cc4ccccc4F)c3)ccc12
[1]
  Tmax: 15 min
[2]
  AUCt: 517 ng·h/mL
[3]
  bioavailability: 33%
[4]
  solubility kinetic at […], 500 µM: > 500 µM
[5]
  Tmax: 4.8 min
[6]
  Cmax: 1670 ng/mL
[7]
  AUCt: 629 ng·h/mL
[8]
  Cmax: 335 ng/mL
[9]
  solubility kinetic at […], 500 µM: 466 µM (≈ 156 µg/mL)
[10]
  AUC: 674 ng·h/mL
[11]
  AUC: 677 ng·h/mL

## Nc1n[nH]c2cc(-c3ccc(=O)n(Cc4cccc(Cl)c4)c3)ccc12
[1]
  Tmax: 15 min
[2]
  AUCt: 2150 ng·h/mL
[3]
  bioavailability: 100%
[4]
  solubility kinetic at […], 500 µM: 275 µM (≈ 96.5 µg/mL)
[5]
  Tmax: 4.8 min
[6]
  Cmax: 1490 ng/mL
[7]
  AUCt: 834 ng·h/mL
[8]
  Cmax: 1050 ng/mL
[9]
  solubility kinetic at […], 500 µM: 172 µM (≈ 60.3 µg/mL)
[10]
  AUC: 2410 ng·h/mL
[11]
  AUC: 855 ng·h/mL

Reference: ChEMBL document CHEMBL4732118, “Discovery of indazole-pyridinone derivatives as a novel class of potent and selective MNK1/2 kinase inhibitors that protecting against endotoxin-induced septic shock” (Eur J Med Chem, 2021)
